# Laboratory results reported in publication PMC12065538 (Drug Design, Development and Therapy, 2025).
# Where two headings read alike, the source gives them in different places.
# Key:
# [1] = cited from earlier work
# [2] = Observed plasma concentrations of venetoclax concomitant with voriconazole; assay type: in vivo; conditions: human, oral, 100 mg
# Method in brief: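 Adults with hematologic malignancies received test compound 100 mg orally once daily plus an azole antifungal (400 mg bid day 1, then 200 mg bid; or 200 mg bid continued). Intensive set: EDTA blood 0–1 h predose and 2–24 h post-dose on day 5–11. Validation set: troughs 0–1 h predose, day 2–22. Plasma measured by LC-MS/MS in MRM mode with deuterated internal standards; calibration range 0.05–10.0 μg/mL.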
# plasma protein = conditions: regardless of concentration; ref prescribing information; cited from earlier work
# [3] = venetoclax 100 mg with posaconazole
structure (smiles),measurement,setting,value
CC1(C)CCC(CN2CCN(c3ccc(C(=O)NS(=O)(=O)c4ccc(NCC5CCOCC5)c([N+](=O)[O-])c4)c(Oc4cnc5[nH]ccc5c4)c3)CC2)=C(c2ccc(Cl)cc2)C1 [venetoclax],reduction of apparent oral clearance (CL/F) by CYP3A inhibitors,"[1]; PopPK studies, various patient populations and healthy subjects",82–86%
same,CL/F,"[1]; co-administered with posaconazole, patients with AML",1.1 to 1.4 L/h
same,AUC24h,"[1]; observed, venetoclax 70 mg with posaconazole, day 12, CV 54%",49100 ± 26500 ng·h/mL
same,CL/F,[1]; other PopPK models with strong CYP3A inhibitors as covariates,2.2 to 3.6 L/h
same,AUC24h,[1]; venetoclax 50 mg with posaconazole,47200 ± 27400 ng·h/mL
same,accumulation ratio (AUC24h day 14 to day 7),"[1]; venetoclax 70 mg with posaconazole 300 mg qd, range 1.0–2.9",1.3
same,AUC24h,[1]; [3],76200 ± 13700 ng·h/mL
same,average AUC higher than venetoclax (400 mg) with caspofungin,[1]; [3],103%
same,AUC24h,[1]; venetoclax 400 mg administered alone,32800 ± 16900 ng·h/mL
same,accumulation ratio (AUC24h day 14 to day 7),"[1]; venetoclax 400 mg alone, range 0.5–2.1",1.0
same,CL/F,[1]; venetoclax alone,15.0 to 19.5 L/h
same,AUC increase versus venetoclax (400 mg) with caspofungin,[1]; venetoclax with voriconazole,77%
same,increase of AUC,[1]; with posaconazole,8.8 fold
same,increase of Cmax,[1]; with posaconazole,7.1 fold
same,AUC,[2],52400 ng·h/mL
same,fu (unbound fraction in plasma),plasma protein,< 0.01
